Active and inactive are the calls of the source. The rule behind the calls is not given here.
Key:
[1] = molecular target: T1, Retinoic acid receptor RXR-alpha (Homo sapiens, UniProt P19793); experiment: Displacement of [3H]-9-cis-RA from human GST-tagged N-terminal truncated RXRalpha after 1 hr by liquid scintillation counting
T1 sequence (P19793 whole entry): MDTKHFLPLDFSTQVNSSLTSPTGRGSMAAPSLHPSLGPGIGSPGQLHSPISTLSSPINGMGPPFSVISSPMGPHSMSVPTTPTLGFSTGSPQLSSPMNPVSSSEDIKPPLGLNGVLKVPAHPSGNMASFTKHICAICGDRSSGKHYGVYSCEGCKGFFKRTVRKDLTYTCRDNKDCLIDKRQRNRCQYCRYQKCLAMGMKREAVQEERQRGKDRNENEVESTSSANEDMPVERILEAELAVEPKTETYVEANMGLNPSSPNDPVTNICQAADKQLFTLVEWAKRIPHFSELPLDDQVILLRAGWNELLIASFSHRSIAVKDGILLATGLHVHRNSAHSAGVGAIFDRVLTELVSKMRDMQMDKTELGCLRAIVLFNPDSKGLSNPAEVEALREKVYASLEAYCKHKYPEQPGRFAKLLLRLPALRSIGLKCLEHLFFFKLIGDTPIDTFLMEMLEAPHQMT
Outline: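 GST-tagged human RXRα-LBD (223–462) preincubated with unlabeled 9-cis-RA or test compound at varied concentrations in binding buffer (0.15 M KCl, 10 mM Tris·HCl pH 7.4, 8% glycerol, 0.5% CHAPS), 4°C, 1 h; [3H]-9-cis-RA then added to 7.5 nM final, overnight at 4°C. Receptor captured on glutathione sepharose beads; bound radioligand counted by liquid scintillation.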

HCT-116 = experiment: Induction of apoptosis in human HCT116 cells assessed as increase in TNFalpha-induced PARP cleavage at 40 uM after 4 hrs by Western blot analysis; format: functional, cell-based
ZR-75-1 [2] = experiment: Induction of apoptosis in human ZR75-1 cells assessed as PARP cleavage at 30 uM after 6 hrs by Western blot analysis; format: functional, cell-based
Outline: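 ZR-75-1 cells (RPMI1640, 10% FBS) treated with vehicle or 30 μM compound for 6 hr. Lysates run on 10% SDS-PAGE, blotted to PVDF and probed with anti-PARP (1:3000) for cleavage, ECL detection.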

[3] = molecular target: T1, Retinoic acid receptor RXR-alpha; experiment: Displacement of [3H]-9-cis-RA from RXRalpha (unknown origin) by liquid scintillation counting
[4] = molecular target: T2, Retinoic acid receptor RXR-alpha (Homo sapiens) (UniProt P19793); experiment: Inhibition of RXRalpha in human HepG2 cells assessed as inhibition of TNFalpha-induced Akt phosphorylation; format: cell-based
T2 sequence (whole entry): T1 sequence (P19793 whole entry)

[5] = molecular target: T2, Retinoic acid receptor RXR-alpha (Homo sapiens); experiment: Inhibition of RXRalpha in human HCT116 cells assessed as inhibition of TNFalpha-induced Akt phosphorylation; format: cell-based; details: HCT-116
[6] = molecular target: T2, Retinoic acid receptor RXR-alpha (Homo sapiens); experiment: Antagonist activity at RXRalpha (unknown origin) expressed in HCT116 cells assessed as inhibition of 9-cis-RA-induced galactosidase activity after 12 hrs by gal4 reporter gene assay; format: cell-based; details: HCT-116, in the assay text read “luciferase activity” for “galactosidase activity”
Outline: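 GAL4-RXRα-LBD transactivation in HCT-116 cells: cells transfected for 24 hr with pG5 luciferase reporter (50 ng/well) plus pGAL4-RXRα-LBD vector (50 ng/well), then exposed to 9-cis-RA (10^-7 M) together with varied compound concentrations for 12 hr. Luciferase read by dual-luciferase assay. Cells grown in DMEM with 10% FBS, 37°C, 5% CO2.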

[7] = molecular target: T2, Retinoic acid receptor RXR-alpha (Homo sapiens); experiment: Inhibition of RXRalpha in human A549 cells assessed as inhibition of TNFalpha-induced Akt phosphorylation at 30 uM incubated for 1 hr prior to TNFalpha-induction measured after 30 mins by Western blot analysis; format: cell-based
Outline: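 A549 cells (DMEM, 10% FBS) pretreated 1 hr with 30 μM compound, then TNFα (10 ng/mL) for 30 min. Phospho-AKT (1:1000) and total AKT (1:1000) immunoblotted after 10% SDS-PAGE, with ECL detection.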

PC-3 = experiment: Cytotoxicity against human PC3 cells after 24 hrs by MTT assay; format: functional, cell-based
Outline: (§1)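 Cells in RPMI1640 with 10% FBS (37°C, 5% CO2) treated with various concentrations for 24 hr in 96-well format. MTT at 2 mg/mL added for 4 hr at 37°C, formazan dissolved in DMSO, absorbance read at 570 nm for viability.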

ZR-75-1 [8] = experiment: Cytotoxicity against human ZR75-1 cells after 24 hrs by MTT assay; format: functional, cell-based; outline: as §1
HeLa = experiment: Decrease in TNFalpha-induced Akt phosphorylation in RXRalpha-knockdown human HeLa cells at 20 uM incubated for 1 hr prior to TNFalpha-induction measured after 30 mins by Western blot analysis; format: functional, cell-based

| SMILES | IC50 [1] [µM] | also measured |
| --- | --- | --- |
| CC1=C(CC(N)=O)c2cc(F)ccc2/C1=C/c1ccc(C(C)C)cc1 | ≥ 100 |  |
| CC1=C(CC(=O)O)c2cc(F)ccc2/C1=C\c1ccc(C(F)(F)F)cc1 | 4.73 |  |
| CC1=C(CC(=O)O)c2cc(C(C)C)ccc2/C1=C\c1ccc(C(C)C)cc1 | ≥ 100 |  |
| CC1=C(CC(=O)O)c2cc(F)ccc2/C1=C\c1ccc(-c2ccccn2)cc1 | ≥ 100 |  |
| COc1ccc(/C=C2/C(C)=C(CC(=O)O)c3cc(F)ccc32)cc1 | ≥ 100 |  |
| CCC1=C(CC(=O)O)c2cc(F)ccc2/C1=C\c1ccc(C(C)C)cc1 | 6.29 |  |
| CC1=C(CC(=O)O)c2cc(Cl)ccc2/C1=C\c1ccc(C(C)C)cc1 | ≥ 100 |  |
| CCc1ccc2c(c1)C(CC(=O)O)=C(C)/C2=C/c1ccc(C(C)C)cc1 | ≥ 100 |  |
| CC1=C(CC(=O)O)c2cc(C)ccc2/C1=C\c1ccc(C(C)C)cc1 | ≥ 100 |  |
| CC1=C(CC(=O)O)c2cc(F)ccc2/C1=C\c1ccc([S+](C)[O-])cc1 (stereo unspecified) |  | Activity (HCT-116): Active; Activity (ZR-75-1 [2]): Active; IC50 [3]: 82.9 µM |
| CCOc1ccc2c(c1)C(CC(=O)O)=C(C)/C2=C/c1ccc(C(C)C)cc1 | 3.08 |  |
| CC1=C(CC(=O)O)c2cc(F)ccc2/C1=C\c1ccc(C(C)C)cc1 |  | inhibition [4]: Active; inhibition [5]: Active; inhibition [6]: Dose-dependent effect; Activity (HCT-116): Active; Activity (ZR-75-1 [2]): Active; IC50 [3]: 2.4 µM; inhibition [7]: Active |
| CC1=C(CC(=O)O)c2cc(F)ccc2/C1=C\c1ccc(C(C)(C)C)cc1 | ≥ 100 |  |
| CCOc1ccc(/C=C2/C(C)=C(CC(=O)O)c3cc(F)ccc32)cc1 | ≥ 100 |  |
| CC1=C(CC(=O)O)c2cc(F)ccc2/C1=C\c1cccc(C#N)c1 | ≥ 100 |  |
| CC1=C(CC(=O)O)c2cc(F)ccc2/C1=C\c1cccc(C(F)(F)F)c1 | 8.27 |  |
| COc1cccc(/C=C2/C(C)=C(CC(=O)O)c3cc(F)ccc32)c1 | ≥ 100 |  |
| CC(C)CC1=C(CC(=O)O)c2cc(F)ccc2/C1=C\c1ccc(C(C)C)cc1 | 3.15 |  |
| CC1=C(CC(=O)O)c2cc(F)ccc2/C1=C\c1ccc(C#N)cc1 | ≥ 100 |  |
| CC1=C(CCC(=O)O)c2cc(F)ccc2/C1=C\c1ccc(C(C)C)cc1 | 5.71 |  |
| CC(C)c1ccc(/C=C2\C=C(CC(=O)O)c3cc(F)ccc32)cc1 | 1.6 | Activity (HCT-116): Active; Activity (PC-3): Dose-dependent effect; Activity (ZR-75-1 [8]): Dose-dependent effect; Activity (ZR-75-1 [2]): Active; Activity (HeLa): inactive |
| CC1=C(CC(=O)O)c2ccccc2/C1=C\c1ccc(C(C)C)cc1 | ≥ 100 |  |
| CC1=C(CC(=O)O)c2cc(F)ccc2/C1=C\c1ccc(N(C)C)cc1 | ≥ 100 |  |
| CC(=O)Nc1ccc(/C=C2/C(C)=C(CC(=O)O)c3cc(F)ccc32)cc1 | ≥ 100 |  |
| CC1=C(CCC#N)c2cc(F)ccc2/C1=C\c1ccc(C(C)C)cc1 | ≥ 100 |  |
| CC1=C(CC(N)=O)c2cc(F)ccc2/C1=C\c1ccc(C(C)C)cc1 | ≥ 100 |  |
| COc1ccc2c(c1)C(CC(=O)O)=C(C)/C2=C/c1ccc(C(C)C)cc1 | ≥ 100 |  |
| CC1=C(CC(=O)O)c2cc(F)ccc2/C1=C\c1ccccc1 | 10.7 |  |

From ChEMBL document CHEMBL2331313, “Synthesis and SAR study of modulators inhibiting tRXRα-dependent AKT activation” (Eur J Med Chem, 2013)
